From PubChem BioAssay
T cell HTS: modulates CD8 T cell binding to vesicles; 2C CD8+ T cell-vesicle binding, flow cytometry; hits give low values; response (vesicle binding), % at 7 µM; hit rate 0.068% among 330,000;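 active = response, share of CD8 T cells binding vesicles, and their 90th percentile fluorescence all below set limits, cut at about 80% in these data, passing the limit was not always enough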;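 note: values below 100% mean blocked vesicle binding to the CD8+ T cells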
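incubation = binding step 1.5 h, 37 °C, antibody labelling 20 min, ice | test system = 2C mouse CD8+ T cells | read-out basis = percent CD8+ FL2 mean versus row control | controls = Peptide-free naked vesicles (low) and QL9 vesicles with 0.7% DMSO vehicle (high) | detection = flow cytometry of vesicle-bound cells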
ALR H2O2 inh: inhibitors of human sulfhydryl oxidase ALR. P55789. hit rate 3.8% among 290,000. inhibition, % (concentration not given with the values). purified ALR, DTT oxidation, H2O2 HRP-luminol luminescence. AID 485317;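 active = mean replicate inhibition above about 79%, with every replicate also reaching it, limit read from the data; inconclusive = only one of the two criteria met; inactive = mean below limit and not every replicate reaching it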
Target sequence (P55789 whole entry, looked up): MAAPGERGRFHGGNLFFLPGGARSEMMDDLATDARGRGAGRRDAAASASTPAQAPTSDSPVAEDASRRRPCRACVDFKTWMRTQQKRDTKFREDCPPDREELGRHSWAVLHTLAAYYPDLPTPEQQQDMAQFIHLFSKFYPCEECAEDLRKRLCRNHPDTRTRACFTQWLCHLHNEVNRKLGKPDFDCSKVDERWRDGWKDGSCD
N-glyco inh: N-linked glycosylation inhibition; AID 588692; reporter increase, % at 12.5 µM; hit rate 0.23% among 360,000; D54 ERlucT glycosylation luciferase reporter, 24 h; percent of 100 nM tunicamycin response;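 active = mean luciferase reporter signal, scaled so untreated is 0 and the glycosylation-blocking control 100, at or above a set limit in every replicate; inconclusive = mean reaches the limit but not every replicate does; inactive = mean below the limit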;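 note: luciferase carries N-glycosylation sites so blocking glycosylation raises the light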
Numbers stand for hits; . = inactive; ? = inconclusive; / = no result given. Shown is part of a subset that was picked to be rich in hits.

SMILES	T cell HTS	ALR H2O2 inh	N-glyco inh
CS(=O)(=O)N1N=C(c2cccs2)CC1c1ccccc1 (stereo not drawn)	.	.	.
Cc1cccc2sc(NNC(=O)C3=COCCO3)nc12	.	.	.
O=C(CSc1c[nH]c2ccccc12)NCc1ccc2c(c1)OCO2	.	98	.
Cc1ccc(C2C3=C(CCCC3=O)Nc3[nH]c(=S)[nH]c(=O)c32)cc1 (stereo not drawn)	.	/	.
CC(=O)Oc1c(-c2ccco2)oc2ccccc2c1=O	.	.	.
N#CCC(=O)Nc1ccc(C(=O)OCC(=O)NC(=O)Nc2ccc3c(c2)OCCO3)cc1	.	99	.
COc1cccc(-c2nc(CS(=O)(=O)CC(=O)NCCc3ccc(OC)cc3OC)c(C)o2)c1	.	.	.
CCN(C(=O)CSc1nc(-c2ccccc2)c(-c2ccccc2)[nH]1)C1CCS(=O)(=O)C1 (stereo not drawn)	.	98.9	.
O=C(NCc1n[nH]c(=S)n1-c1ccc(F)cc1)c1ccc(S(=O)(=O)N2CCOCC2)cc1	.	.	.
c1ccc(-c2nc(-n3ccnc3)nc(-n3ccnc3)n2)cc1	.	.	27
Cc1cc(C)nc(NS(=O)(=O)c2ccc(NC(=O)Cc3ccccc3)cc2)n1	.	.	.
CC(=O)c1cccc(NC(=O)NC(C)c2ccc3c(c2)OCO3)c1 (stereo not drawn)	.	.	.
O=[N+]([O-])c1cccc(-c2ccc(CN3CCCCC3)o2)c1	.	.	.
CSc1ncc(Cl)c(C(=O)C(C#N)c2nc3c(C)cc(C)cc3c(=O)[nH]2)n1 (stereo not drawn)	.	86.4	.
COc1cccc(CN2CC(C(=O)N(C)Cc3ccnc4ccccc34)CCC2=O)c1 (stereo not drawn)	.	.	.
CC(=O)c1ccc(Nc2nc(C(N)COCc3ccccc3)cs2)cc1 (stereo not drawn)	/	/	.
COc1cc(/C=N/NC(=O)C2COc3ccccc3O2)ccc1O (stereo not drawn)	.	99.1	.
Cc1ccc(C(=O)Nc2ccc(O)cc2C(=O)O)cc1C	.	98	.
COCc1nnc(NC(=O)CS(=O)(=O)c2ccc(C)cc2)s1	.	.	.
O=C(NC(=S)Nc1ccc2c(c1)C(=O)c1ccccc1C2=O)c1ccc(F)cc1	.	.	/
CCn1c(SCC(=O)c2ccccc2)nnc1-c1cccnc1	.	91.0	.
O=C(c1ccoc1)N1CCCC(N2CCN(c3ccc(F)cc3)CC2)C1 (stereo not drawn)	.	.	.
COc1ccc([C@@H]2[C@@H]3C(=O)N(C(C)(C)C)C(=O)[C@@H]3[C@]3(Cc4ccccc4)C(=O)N(c4ccccc4)C(=O)N23)cc1	.	.	.
O=C(CN1C2=NCCN2c2ccccc21)C12CC3CC(CC(C3)C1)C2	.	98	.
COc1ccc(NC2c3ccccc3C(=O)N2Cc2ccco2)cc1OC (stereo not drawn)	.	100	.
SMILES	T cell HTS	ALR H2O2 inh	N-glyco inh
COc1ccc(N2CCN(c3cc(C(=O)NC4CCCCC4)ncn3)CC2)cc1OC	/	/	.
COc1ccccc1CNC(=O)COC(=O)c1cnc(C)cn1	/	/	.
COc1ccc(-c2nc(CS(=O)CC(=O)NCc3ccco3)c(C)o2)cc1OC (stereo not drawn)	.	98	.
Cc1cc(C)nc(NS(=O)(=O)c2ccc(NC(=O)COc3ccccc3)cc2)n1	.	99	.
CC(C)CC(=O)Nc1nnc(SCC(=O)Nc2nccs2)s1	.	.	.
CC(Oc1ccc(S(=O)(=O)N2CCCC2)cc1[N+](=O)[O-])C(=O)N(C)c1ccccc1 (stereo not drawn)	.	.	.
Cc1cccc(NC(=O)c2ccc(NS(=O)(=O)c3cccc4cccnc34)cc2)c1	/	/	.
COc1ccc(CS(=O)(=O)c2nc(C)cc(C)c2S(C)(=O)=O)cc1	.	.	.
COc1ccc(S(=O)(=O)N2CCN(C(=O)/C=C/c3ccco3)CC2)cc1	/	/	.
Cn1cccc1C(=O)N1CCN(S(=O)(=O)c2ccccc2)CC1	.	.	.
Cc1cc2ncn(S(=O)(=O)c3ccc(F)cc3)c2cc1C	.	.	.
COc1cc(/C=N/NC(=O)CNC(=O)c2ccc3c(c2)OCCO3)ccc1O	.	98.0	.
CN(C(=O)c1cc(-c2cccs2)nn1-c1ccccc1)C1CCS(=O)(=O)C1 (stereo not drawn)	/	/	.
COCCn1c(SCC(=O)Nc2ccc3c(c2)OCCO3)nnc1-c1ccncc1	.	.	.
O=[N+]([O-])c1cc(S(=O)(=O)O)cc([N+](=O)[O-])c1NN(c1ccccc1)c1ccccc1	.	99	.
N#C/C(=C\Nc1ccc2cn[nH]c2c1)c1nc(-c2ccc(Cl)cc2)cs1	.	/	.
CC(=O)Oc1ccc(-c2cccc(C(=O)N(C)c3ccc(O)cc3)c2)cc1	.	86	.
O=C(COC(=O)Cc1c(Cl)cccc1Cl)NCCC1=CCCCC1	.	.	.
Cc1ccc(OC(=S)Nc2ccc(F)cc2)cc1	.	.	.
COc1cc(C(=O)OCc2ccccc2C#N)ccc1OCC(=O)N1CCOCC1	.	.	.
CC(C)(C)c1ccc(OCCC(=O)Nc2cccc(S(=O)(=O)N3CCCCC3)c2)cc1	.	.	.
CC(=O)c1cccc(NS(=O)(=O)c2c(C(=O)N3CCOCC3)c(C)n(C)c2C)c1	.	.	.
CCOc1ccccc1C(=O)Nc1ccc(S(=O)(=O)Nc2cc(OC)nc(OC)n2)cc1	.	.	.
COc1ccc(NC(=O)c2c3c(nc4ccccc24)CCC3)cc1	.	.	.
O=C(O)c1cccc(NC(=O)c2cccc(S(=O)(=O)N3CCc4ccccc43)c2)c1	.	/	.
SMILES	T cell HTS	ALR H2O2 inh	N-glyco inh
COc1ccc(/C=C2\SC(=Nc3ccccc3OC)NC2=O)cc1	.	.	.
Cc1cc(-c2n[nH]c(=S)n2Cc2ccco2)nn1C	.	.	.
Cc1csc(NC(=O)CSc2nncn2C)n1	.	.	.
C=CCOc1ccc(/C=C\c2nc(O)c([N+](=O)[O-])c(=O)[nH]2)cc1OC	.	.	.
CCOc1cc(/C=N/NC(=O)CCCC(=O)NC2CCCCC2)ccc1O	.	99	.
Cc1nc(SCC(=O)Nc2nccs2)c(C#N)c(C)c1C	.	.	.
CC(NC(=O)C(=O)N1CCCCC1)C(c1cccs1)N1CCN(Cc2ccccc2)CC1 (stereo not drawn)	.	.	.
O=C(CN1CCN(c2ccccc2O)CC1)NCCCc1ccccc1	.	99	.
CCOC(=O)c1ccc(N2CCOCC2)c(NS(=O)(=O)c2ccc(F)cc2)c1	.	.	.
O=C(CSc1nnc(CNC(=O)c2c(F)cccc2Cl)o1)Nc1ccccc1	.	.	.
CCC(C)(C(=O)NC1CCCC1)N(Cc1cccs1)C(C)=O (stereo not drawn)	.	.	.
CCSc1nnc(NS(=O)(=O)c2ccc(OC)cc2)s1	.	.	.
c1ccc2c(c1)Nc1cc3ccccc3cc1S2	.	.	.
O=C(CSc1nc2ccccc2[nH]1)Nc1ccc2[nH]c(=O)[nH]c2c1	.	98	.
O=C(CCn1c(=S)oc2ccccc21)Nc1cc([N+](=O)[O-])ccc1F	.	.	.
CC1(C)CC(=O)C2=C(C1)Nc1ccccc1NC2c1ccc(F)cc1 (stereo not drawn)	.	99	.
CCc1cccc(NC(=O)c2cccc(S(=O)(=O)N3CCN(C)CC3)c2)c1	.	.	.
COc1ccc(N2CCN(C(c3cccs3)C(C)NC(=O)C(=O)N3CCCCC3)CC2)cc1 (stereo not drawn)	.	98.4	.
Cc1ccc(C2=CSC3=NNC4(CCCCC4)NN23)cc1	.	99.6	.
CNc1ncnc(Sc2ccc(Cl)cc2)c1[N+](=O)[O-]	.	.	.
